# According to PubChem BioAssay AID449755 (Broad Institute, 2010):
# Inconclusive results are not listed. Active and inactive are the calls of the source.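 The calls were made as follows: active = compounds raising caspase signal whose fitted AC50 is at most ten times the top tested dose; inconclusive = flat fit with 30 to 70% activity, or failed fit; inactive = the rest.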
# Test system: HMC 1-8 low-A1 cells, caspase-3/7 luminescence, 3 h
# Assay: caspase induction, A1-low human cancer line – cell-based, HMC 1-8 low A1, caspase luminescence, counter-screen for A1 inhibitor project, dose response (AID 449755)
# Outline: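 Material: Low-A1 HMC 1-8 human cancer cell line | Amount: 2500 cells per well, seeded the day before compound | Medium: RPMI-1640, 10% FBS | Compound dosing: Pin-transferred compound | Incubation: Compound 3 h at 37 °C, detection 1 h RT | Signal: Caspase-3/7 DEVD luminescence | Read-out basis: Caspase-3/7 activation, marking off-target non-A1 activity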
row,SMILES,AC50
1,Cc1c(C=O)c(C=O)c(C)n1Cc1ccccc1,> 35 µM (inactive)
2,COc1ccc(C=C2C=C(C(C)(C)C)C(=O)C(C(C)(C)C)=C2)cc1OC,5.9 µM
3,COc1ccccc1C(=O)Nc1ccnn1C1CCN(Cc2cn(C)c3ccccc23)CC1,> 35 µM (inactive)
4,COc1ccc2c(c1)[nH]c1c(=O)n(/N=C/C3C(C)C=C(C)CC3C)c(=O)[nH]c12 (stereo not given),> 35 µM (inactive)
5,N#Cc1cccnc1N1CCN(C(=O)c2cccc3c2C(=O)c2ccc(-c4ccc(Cl)c(C(F)(F)F)c4)cc2S3(=O)=O)CC1,> 35 µM (inactive)
6,O=C(Nc1ccc2oc(-c3ccccc3)nc2c1)c1ccccc1F,> 35 µM (inactive)
7,CC(=O)Nc1ncnc2c1c(-c1ccc(Cl)cc1)nn2C(C)(C)C,> 35 µM (inactive)
8,CC(C)c1cccc(-c2ccc3c(c2)S(=O)(=O)c2cccc(C(=O)NC4CCCC4)c2C3=O)c1,> 35 µM (inactive)
9,C=C1/C=C(\C)[C@](C)(O)C[C@H](O)CC(=O)[C@H](O)[C@@H](O)[C@H](C)C[C@H](C)OC(=O)/C(C)=C/CC/C=C/[C@@H]2O[C@H]2C[C@H](C)C1,> 35 µM (inactive)
10,COc1cc(C(=O)Nc2cc3c(cc2N2CCCCC2)n(C)c(=O)n3C)cc(OC)c1OC,> 35 µM (inactive)
11,Cc1nn(Cc2ccc(Cl)cc2Cl)c(C)c1NC(=O)Cn1nc([N+](=O)[O-])c(Cl)c1C,> 35 µM (inactive)
12,CCOC(=O)/C=c1\s/c(=C\c2ccc(C(=O)OC)cc2)c(=O)n1CC(=O)Nc1ccccc1,> 35 µM (inactive)
13,COc1ccc(C[C@H]2NC[C@H](O)[C@H]2OC(C)=O)cc1,1.09 µM
14,c1ccc(-c2sc3ccccc3c2-c2ccc(OCCN3CCCC3)cc2)cc1,> 35 µM (inactive)
15,CC(=O)Nc1sc(N/N=C\c2cccc(Cl)c2)nc1-c1cccs1,> 35 µM (inactive)
16,Cc1ccc(N(Cc2cc(=O)[nH]c3ccccc23)C(=O)CCl)cc1,> 35 µM (inactive)
17,COc1cc(-c2cc(-c3ccccc3)nc(SCC(=O)Nc3nccs3)c2C#N)cc(OC)c1OC,> 35 µM (inactive)
18,COc1ccc(NC(=O)CSc2nc3ccc(Nc4nc(N5CCOCC5)nc(N5CCOCC5)n4)cc3s2)cc1,> 35 µM (inactive)
19,O=C(Cn1c(C(F)(F)F)nc2ccccc21)N=Nc1c(O)[nH]c2ccc(Br)cc12,32.3 µM
20,CN(C)C/C=C(\c1ccc(Br)cc1)c1cccnc1,> 35 µM (inactive)
21,COc1cc(NC(=O)c2cccc(C)c2)ccc1NC(=O)c1cc2ccccc2o1,> 35 µM (inactive)
22,Cc1ccc(C#N)c(SCC(=O)Nc2nccs2)n1,> 35 µM (inactive)

row,SMILES,AC50
1,O=C(Nc1ccc([N+](=O)[O-])cc1)c1nc[nH]c1C(=O)NC1CCCCC1,> 35 µM (inactive)
2,Cc1ccc(C=C2C(Cl)=C(Cl)C(Cl)=C2Cl)cc1,12.9 µM
3,COc1ccc(OC[C@@H](O)CNC(=O)c2cccc3c2C(=O)c2ccc(-c4ccc(F)cc4OCc4ccccc4)cc2S3(=O)=O)cc1,> 35 µM (inactive)
4,Cc1ccc(CS(=O)(=O)c2ncc(Cl)c(C(=O)Nc3nnc(C(C)C)s3)n2)cc1,> 35 µM (inactive)
5,Oc1[nH]c2ccc(Br)cc2c1N=NC(=S)Nc1ccc(F)cc1,> 35 µM (inactive)
6,CCOC(=O)/C(=C\c1cccnc1)C(=O)c1cc(C(C)=O)c(Nc2ccccc2)s1,> 35 µM (inactive)
7,COC(=O)c1ccc2c(c1)C(C)(C)C(/C=C/c1ccccc1O)=[N+]2C,8.58 µM
8,CCc1nnc(NC(=O)c2nc(S(=O)(=O)Cc3ccccc3)ncc2Cl)s1,> 35 µM (inactive)
9,CC(C)c1cccc(-c2ccc3c(c2)S(=O)(=O)c2cccc(C(=O)NCc4ccccc4Cl)c2C3=O)c1,> 35 µM (inactive)
10,CCn1c(SCC(=O)c2ccccc2)nnc1-c1cc2cc(Br)ccc2o1,> 35 µM (inactive)
11,CC(=O)OC(C)(C)/C=C/C(=O)[C@](C)(O)C1[C@H](O)C[C@@]2(C)C3CC=C4C(C[C@H](O)C(=O)C4(C)C)[C@]3(C)C(=O)C[C@]12C (stereo not given in full),> 35 µM (inactive)
12,Cc1cccc(Nc2nc(N)c([N+](=O)[O-])c(N3CCCC(C)C3)n2)c1 (stereo not given),> 35 µM (inactive)
13,Cc1ccc(C)c(S(=O)(=O)NCC(=O)Nc2sc3c(c2C(N)=O)CCC(C)C3)c1 (stereo not given),> 35 µM (inactive)
14,Cc1ccc(Sc2c([N+](=O)[O-])c(=O)n(C)c3ccccc23)cc1,> 35 µM (inactive)
15,CC(C)c1ccc2[nH]c(O)c(N=NC(=O)c3cccc(S(=O)(=O)Nc4ccc(Cl)cc4)c3)c2c1,> 35 µM (inactive)
16,CCCCN1C(=O)/C(=C2/Sc3ccccc3N2C)S/C1=N\c1ncn[nH]1,> 35 µM (inactive)
17,Cc1nn(-c2ccccc2)c(C)c1/C=N/NC(=O)CSc1nc2ccccc2c(=O)n1-c1ccc(Br)cc1,> 35 µM (inactive)
18,COc1ccc(NC(=O)c2cccc3c2C(=O)c2ccc(-c4ccc(F)cc4OCc4ccccc4)cc2S3(=O)=O)cc1,> 35 µM (inactive)
19,CCOC(=O)c1c(C)oc2c1c(CN1CCN(C(=O)OCC)CC1)c(O)c1ccccc12,26.3 µM
20,Oc1ccc(/C=N/N2CCN(C3c4ccccc4-c4ccccc43)CC2)cc1O,> 35 µM (inactive)
21,CC1CC(C)CN(C(=O)c2ccc(-c3ccc([N+](=O)[O-])cc3)o2)C1 (stereo not given),> 35 µM (inactive)
22,COc1ccc(OC)c(NC(=O)c2cc(-c3cc(C)ccc3O)n[nH]2)c1,> 35 µM (inactive)

row,SMILES,AC50
1,COc1cc(/C=C(/C#N)c2nc3ccccc3[nH]2)ccc1OCC(=O)Nc1ccccc1C,3.01 µM
2,COc1ccc(C(=O)/C=C/C(=O)N(CC(=O)NC2CCCCC2)Cc2cccs2)c(O)c1,5.69 µM
3,COc1cc(CN2CCN(c3cc(C)ccc3C)CC2)ccc1O,> 35 µM (inactive)
4,CCOC(=O)c1ccc(-c2ccc(/C=N/NC(=O)CN(c3cccc(C)c3)S(C)(=O)=O)o2)cc1,> 35 µM (inactive)
5,COc1ccc(Oc2cc(NC(=O)c3nn(C)cc3[N+](=O)[O-])cc([N+](=O)[O-])c2)cc1,> 35 µM (inactive)
6,CC(C)(C)C1CCc2onc(C(=O)Nc3cccc(O)c3)c2C1 (stereo not given),> 35 µM (inactive)
7,Cc1ccc(C(=O)COC(=O)c2ccc3c(c2)C(=O)N(c2cccc4ncccc24)C3=O)cc1,24.3 µM
8,N#C/C(=C\c1ccc(OCc2ccccc2)cc1)C(=O)Nc1nc2c(s1)CCN(Cc1ccccc1)C2,> 35 µM (inactive)
9,Cc1ccc(C(=O)/C=C/C(=O)c2ccc(C)cc2)cc1,> 35 µM (inactive)
10,CCc1nnc(NC(=O)CSc2nc(-c3ccccc3)cc(-c3ccc(F)cc3)c2C#N)s1,> 35 µM (inactive)
11,O=C(Nc1ccc2oc(-c3ccccc3Cl)nc2c1)c1cncc(Br)c1,> 35 µM (inactive)
12,CC(C)Cn1c(O)c(/C=C2\C=NN=C2c2ccccc2)sc1=S,> 35 µM (inactive)
13,Cc1ccc(C(=O)/C=C\C(=O)c2ccc(C)cc2)cc1,> 35 µM (inactive)
14,COc1ccc(-c2cc(=O)oc3c(C)c(OC(=O)c4cccs4)ccc23)cc1,> 35 µM (inactive)
15,COCc1cc(C)nc(SCC(=O)Nc2nc(C)cs2)c1C#N,> 35 µM (inactive)
16,Cc1ccc(C2(c3ccc(C)cc3)CC2C(=O)Nc2ccc([N+](=O)[O-])cc2O)cc1 (stereo not given),> 35 µM (inactive)
17,CC(=O)OC(C)(C)/C=C/C(=O)C(C)(O)C1[C@H](O)C[C@@]2(C)C3CC=C4C(CC[C@@H](O)C4(C)C)[C@]3(CO)C(=O)C[C@]12C (stereo not given in full),> 35 µM (inactive)
18,CC1=NNC(=O)/C1=C\c1cn(-c2ccccc2)nc1-c1cccs1,> 35 µM (inactive)
19,CC1(C)C[C@H](O)[C@]2(CO)[C@H](O)C[C@]3(C)C(=CCC4[C@@]5(C)CC[C@H](O)C(C)(C)C5CC[C@]43C)[C@@H]2C1 (stereo not given in full),> 35 µM (inactive)
20,COc1ccc(NC(=S)NC(NC(=O)/C=C/c2ccccc2)C(Cl)(Cl)Cl)cc1 (stereo not given),> 35 µM (inactive)
21,Cc1cc(C)n(-c2nc(Nc3ccccc3C)nc(-n3nc(C)cc3C)n2)n1,> 35 µM (inactive)
22,O=C(COc1ccccc1[N+](=O)[O-])Nc1ccc(NC(=O)c2cc3ccccc3o2)cc1,9.07 µM

row,SMILES,AC50
1,CCOC(=O)COc1ccccc1/C=C\[N+](=O)[O-],> 35 µM (inactive)
2,CCS(=O)(=O)c1ncc(Cl)c(C(=O)Nc2ccccc2OC)n1,> 35 µM (inactive)
3,CN1C2CCC1/C(=C/c1ccccn1)C(=O)/C2=C\c1ccccn1,> 35 µM (inactive)
4,Cc1ccc(S(=O)(=O)c2nnn3c2nc(Nc2cccc(C)c2)c2ccccc23)cc1,> 35 µM (inactive)
5,O=C(CCl)N=c1sccn1Cc1ccccc1Cl,> 35 µM (inactive)
6,COc1ccccc1-c1cn[nH]c1-c1ccc(OCc2ccccc2)cc1O,> 35 µM (inactive)
7,Cc1ccc(NC(=O)CSc2nc3nc(C)c(Br)cc3[nH]2)cc1F,> 35 µM (inactive)
8,COC(=O)CSc1nc(N)c2c3c(sc2n1)C(c1ccccc1)SC(c1ccccc1)C3 (stereo not given),> 35 µM (inactive)
9,O=C(Oc1cccc(/C=N/Nc2nc(Nc3ccccc3)nc(N3CCOCC3)n2)c1)c1ccco1,> 35 µM (inactive)
10,N#CC(C#N)=C1C=CC=CN1/C(=C\c1ccccc1Cl)C(=O)c1ccccc1,27.9 µM
11,O=C(NC[C@H]1CCCO1)c1cccc2c1C(=O)c1ccc(-c3ccc(F)cc3OCc3ccccc3)cc1S2(=O)=O,> 35 µM (inactive)
12,C=CC(=O)Nc1ccc(CN2C(=O)N(c3c(Cl)c(OC)cc(OC)c3Cl)Cc3cnc(NCCCCN(CC)CC)nc32)cc1,> 35 µM (inactive)
13,COc1ccc(C2CC(c3c(O)cc(C)oc3=O)=NCCS2)c(OC)c1 (stereo not given),> 35 µM (inactive)
14,CC(C)(C)c1ccc(C(=O)Nc2ccc(O)c3c(=O)cc(-c4cccc(Cl)c4)oc23)cc1,> 35 µM (inactive)
15,CCC1CCCCN1S(=O)(=O)c1ccc(NC(=O)c2nc(S(C)(=O)=O)ncc2Cl)cc1 (stereo not given),> 35 µM (inactive)
16,O=C1/C(=C/c2ccc(N3CCOCC3)o2)SC(=Nc2ccccc2)N1CCc1c[nH]c2ccccc12,> 35 µM (inactive)
17,O=C(NC1CCCCC1)c1cccc2c1C(=O)c1ccc(-c3ccc(OC(F)(F)F)cc3)cc1S2(=O)=O,> 35 µM (inactive)
18,O=C(COc1ccc(/C=N/NC(=O)c2cc3ccccc3o2)cc1Cl)Nc1ccccc1,8.65 µM
19,COc1ccccc1CCNC(C)CCc1ccc(O)cc1 (stereo not given),> 35 µM (inactive)
